Laboratory results reported in ChEMBL document CHEMBL2429849, “Substrate-based fragment identification for the development of selective, nonpeptidic inhibitors of striatal-enriched protein tyrosine phosphatase” (J Med Chem, 2013).
The source made the active and inactive calls. The rule behind the calls is not given here.

Columns and labels:
[1] = biological target: T1, Tyrosine-protein phosphatase non-receptor type 2 (Homo sapiens, UniProt P17706); experiment: Inhibition of human TC-PTP using pNPP as substrate after 5 mins by spectrophotometric plate reader analysis
T1 sequence (P17706 whole entry): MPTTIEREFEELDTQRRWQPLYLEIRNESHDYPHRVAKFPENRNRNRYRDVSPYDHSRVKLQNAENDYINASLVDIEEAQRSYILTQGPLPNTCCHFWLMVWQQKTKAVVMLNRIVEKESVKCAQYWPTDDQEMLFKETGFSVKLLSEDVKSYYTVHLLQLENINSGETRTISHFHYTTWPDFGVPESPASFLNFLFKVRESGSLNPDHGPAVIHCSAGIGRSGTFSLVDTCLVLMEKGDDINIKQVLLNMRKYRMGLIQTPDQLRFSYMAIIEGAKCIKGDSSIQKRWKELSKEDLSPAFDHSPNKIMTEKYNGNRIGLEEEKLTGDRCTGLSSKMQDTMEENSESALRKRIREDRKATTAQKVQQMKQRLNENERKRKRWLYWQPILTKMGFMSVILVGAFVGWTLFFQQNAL
Outline: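 Selectivity assay using the STEP Ki protocol. Enzyme was preincubated 5 min at 27 °C with two- or three-fold inhibitor serial dilutions in DMSO, in imidazole/NaCl buffer at pH 7.0 with 0.01% Triton X-100 and 5 mM DTT. Reaction started with pNPP (500 μM in assay), read continuously at 405 nm for 20 min. Ki came from nonlinear regression of substrate-velocity curves, using this enzyme's pNPP KM; at least duplicate.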

[2] = biological target: T2, Tyrosine-protein phosphatase non-receptor type 5 (Homo sapiens, UniProt P54829); experiment: Inhibition of human STEP using pNPP as substrate after 5 mins by spectrophotometric plate reader analysis
T2 sequence (P54829 whole entry): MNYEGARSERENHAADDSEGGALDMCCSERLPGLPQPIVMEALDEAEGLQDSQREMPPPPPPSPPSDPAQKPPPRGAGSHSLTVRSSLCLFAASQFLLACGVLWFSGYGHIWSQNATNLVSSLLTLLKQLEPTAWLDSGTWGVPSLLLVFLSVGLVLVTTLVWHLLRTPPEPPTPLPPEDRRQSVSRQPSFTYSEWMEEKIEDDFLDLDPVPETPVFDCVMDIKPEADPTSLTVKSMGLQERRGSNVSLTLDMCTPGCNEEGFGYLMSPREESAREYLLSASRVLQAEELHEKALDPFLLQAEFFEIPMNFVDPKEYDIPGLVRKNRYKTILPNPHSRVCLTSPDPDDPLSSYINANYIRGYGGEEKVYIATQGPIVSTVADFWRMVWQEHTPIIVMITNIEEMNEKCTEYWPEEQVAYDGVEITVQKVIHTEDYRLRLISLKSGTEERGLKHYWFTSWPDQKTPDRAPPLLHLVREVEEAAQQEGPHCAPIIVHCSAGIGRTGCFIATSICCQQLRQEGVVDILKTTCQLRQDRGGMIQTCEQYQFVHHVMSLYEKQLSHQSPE

[3] = biological target: Receptor-type tyrosine-protein phosphatase F (Homo sapiens, UniProt P10586); experiment: Inhibition of human LAR using pNPP as substrate after 5 mins by spectrophotometric plate reader analysis
Outline: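 Enzyme preincubated 5 min at 27 °C with serially diluted inhibitor (from DMSO) in imidazole/NaCl buffer pH 7.0 with 0.01% Triton X-100 and 5 mM DTT. Started with pNPP (500 μM in assay) and read at 405 nm for 20 min. The pNPP KM was measured for each enzyme. Ki from nonlinear regression of substrate–velocity curves at several inhibitor levels; at least duplicate.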

[4] = organism: Homo sapiens; experiment: Selectivity ratio of Ki for human TC-PTP to Ki for human STEP
Outline: (§1)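 STEP, CD45, LAR and TC-PTP used pNPP (500 μM) in imidazole/NaCl pH 7.0 with Triton X-100, read at 405 nm for 20 min. MKP5 used DiFMUP in Tris-HCl pH 8.0. The enzyme's own pNPP KM was used in analysis; ratio of the Ki values.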

[5] = organism: Homo sapiens; experiment: Selectivity ratio of Ki for human CD45 to Ki for human STEP; outline: as §1
[6] = organism: Homo sapiens; experiment: Selectivity ratio of Ki for human LAR to Ki for human STEP; outline: as §1
[7] = biological target: T3, Tyrosine-protein phosphatase non-receptor type 5 (Rattus norvegicus) (UniProt P35234); experiment: Inhibition of STEP in Sprague-Dawley rat embryo primary cortical neurons assessed as phosphorylation of GluN2B at 0.1 to 10 uM after 1 hr by Western blot analysis; settings: Cerebral cortex neuron
T3 sequence (whole entry): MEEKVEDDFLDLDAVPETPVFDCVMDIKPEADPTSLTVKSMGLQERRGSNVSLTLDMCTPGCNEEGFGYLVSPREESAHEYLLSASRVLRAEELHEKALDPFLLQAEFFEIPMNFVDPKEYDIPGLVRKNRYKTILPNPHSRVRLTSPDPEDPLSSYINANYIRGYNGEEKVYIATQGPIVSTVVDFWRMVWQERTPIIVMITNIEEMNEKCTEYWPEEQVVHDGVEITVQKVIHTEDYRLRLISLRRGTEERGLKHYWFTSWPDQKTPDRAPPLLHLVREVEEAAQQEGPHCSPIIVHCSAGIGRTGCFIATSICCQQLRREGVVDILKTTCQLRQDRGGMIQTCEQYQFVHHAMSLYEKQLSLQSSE
Outline: (§2)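 E18 rat cortical neurons were trypsin-dissociated and plated on poly-D-lysine in Neurobasal with 2% B27, then grown 18–21 days at 37 °C. Compound was added at final 0, 0.1, 1 or 10 μM (0.1% DMSO) for 1 h at 37 °C. Cells were lysed in RIPA with protease/phosphatase inhibitors and protein measured by BCA. Phospho and total proteins were blotted by SDS-PAGE, with antibodies overnight at 4 °C and chemiluminescent detection.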

[8] = biological target: T3, Tyrosine-protein phosphatase non-receptor type 5 (Rattus norvegicus); experiment: Inhibition of STEP in Sprague-Dawley rat embryo primary cortical neurons assessed as phosphorylation of Pyk2 at 0.1 to 10 uM after 1 hr by Western blot analysis; settings: Cerebral cortex neuron; outline: as §2
[9] = biological target: T3, Tyrosine-protein phosphatase non-receptor type 5 (Rattus norvegicus); experiment: Inhibition of STEP in Sprague-Dawley rat embryo primary cortical neurons assessed as phosphorylation of ERK1/2 at 0.1 to 10 uM after 1 hr by Western blot analysis; settings: Cerebral cortex neuron; outline: as §2

Sequence of Receptor-type tyrosine-protein phosphatase F (P10586 whole entry): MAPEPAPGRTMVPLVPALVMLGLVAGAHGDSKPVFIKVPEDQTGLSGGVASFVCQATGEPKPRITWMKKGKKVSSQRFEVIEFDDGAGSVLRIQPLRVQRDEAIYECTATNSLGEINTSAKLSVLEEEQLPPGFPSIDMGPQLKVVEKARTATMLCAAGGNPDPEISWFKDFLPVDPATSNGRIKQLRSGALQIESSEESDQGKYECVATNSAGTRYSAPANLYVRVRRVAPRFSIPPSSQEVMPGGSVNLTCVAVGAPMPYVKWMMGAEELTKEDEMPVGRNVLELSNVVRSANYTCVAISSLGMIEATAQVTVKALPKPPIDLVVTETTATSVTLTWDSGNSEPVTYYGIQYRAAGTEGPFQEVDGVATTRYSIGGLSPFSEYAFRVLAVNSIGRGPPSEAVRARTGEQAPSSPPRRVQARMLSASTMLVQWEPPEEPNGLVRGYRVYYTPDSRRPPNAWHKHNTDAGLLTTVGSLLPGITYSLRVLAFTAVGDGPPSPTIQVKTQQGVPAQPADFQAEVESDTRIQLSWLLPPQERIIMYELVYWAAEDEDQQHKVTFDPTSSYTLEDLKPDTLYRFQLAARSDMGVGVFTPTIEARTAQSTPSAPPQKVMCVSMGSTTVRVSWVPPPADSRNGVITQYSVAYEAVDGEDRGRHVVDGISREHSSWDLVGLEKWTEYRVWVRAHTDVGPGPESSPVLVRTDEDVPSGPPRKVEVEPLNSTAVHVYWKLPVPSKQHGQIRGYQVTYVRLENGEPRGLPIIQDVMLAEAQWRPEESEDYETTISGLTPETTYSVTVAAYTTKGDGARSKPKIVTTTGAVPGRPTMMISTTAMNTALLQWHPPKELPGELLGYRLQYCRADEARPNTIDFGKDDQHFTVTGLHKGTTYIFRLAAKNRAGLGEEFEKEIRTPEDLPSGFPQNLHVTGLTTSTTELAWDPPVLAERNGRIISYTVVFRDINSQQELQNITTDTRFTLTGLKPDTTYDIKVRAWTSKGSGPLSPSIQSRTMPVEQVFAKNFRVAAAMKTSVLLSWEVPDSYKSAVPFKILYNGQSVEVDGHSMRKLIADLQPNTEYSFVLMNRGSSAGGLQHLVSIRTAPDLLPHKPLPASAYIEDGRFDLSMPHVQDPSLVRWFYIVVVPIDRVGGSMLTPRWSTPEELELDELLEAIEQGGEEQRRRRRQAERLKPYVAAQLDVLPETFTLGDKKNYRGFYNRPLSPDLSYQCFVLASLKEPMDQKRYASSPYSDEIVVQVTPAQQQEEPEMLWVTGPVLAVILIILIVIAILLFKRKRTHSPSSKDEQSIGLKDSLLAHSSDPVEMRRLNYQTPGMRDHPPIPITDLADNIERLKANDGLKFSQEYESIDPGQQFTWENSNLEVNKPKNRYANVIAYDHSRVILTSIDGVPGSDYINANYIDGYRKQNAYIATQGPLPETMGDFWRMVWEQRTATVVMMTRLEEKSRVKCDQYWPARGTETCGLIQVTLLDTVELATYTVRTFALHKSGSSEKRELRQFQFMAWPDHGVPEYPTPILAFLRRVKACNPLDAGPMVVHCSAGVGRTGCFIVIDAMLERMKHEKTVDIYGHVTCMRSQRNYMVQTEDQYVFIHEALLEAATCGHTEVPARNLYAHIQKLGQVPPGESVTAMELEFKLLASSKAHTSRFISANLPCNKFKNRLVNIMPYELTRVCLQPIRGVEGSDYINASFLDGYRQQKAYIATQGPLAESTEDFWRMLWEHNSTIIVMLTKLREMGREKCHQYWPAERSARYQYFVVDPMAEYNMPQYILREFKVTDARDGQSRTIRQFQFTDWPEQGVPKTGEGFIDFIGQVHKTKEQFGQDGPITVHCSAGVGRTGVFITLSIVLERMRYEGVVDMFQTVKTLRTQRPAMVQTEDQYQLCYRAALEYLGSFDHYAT

Structure (SMILES) | Ki [1] [µM] | Ki [2] [µM] | Ki [3] [µM] | Ratio Ki [4] | Ratio Ki [5] | Ratio Ki [6] | inhibition [7] | inhibition [8] | inhibition [9]
O=P(O)(O)[C@H](O)c1ccc(-c2cccc([C@@H](O)c3ccc(Cl)c(Cl)c3)c2)cc1 | 164 | 8.9 | 360 | 18 | 38 | 40 | Active | Active | Active
O=P(O)(O)[C@H](O)c1ccc(-c2cccc([C@H](O)c3ccc(Cl)c(Cl)c3)c2)cc1 | 170 | 7.8 | 390 | 22 | 35 | 50 | Active | Active | Active
